Screening data deposited in PubChem by several laboratories.
Jurkat NFkB inh = lowers PMA/ionomycin-induced NF-kB signal in Jurkat cells. hit rate 0.53% among 330,000. inhibition, % at 4 µM. PMA/ionomycin-induced NF-kB luciferase reporter, luminescence; in the data active means inhibition above about 50%
697 NFkB inh = lowers PMA/ionomycin-induced NF-kB signal in 697 B cells. 697 B-cell NF-kB luciferase reporter, 16 h. hit rate 0.33% among 330,000. inhibition, % at 4 µM; in the data active means inhibition above about 35%
XBP1 UPR activ = adaptive UPR (XBP1) activation | hit rate 0.33% among 330,000 | activation, % at 20 µM | CHO-XBP1 luciferase reporter, IRE1-XBP1 UPR activation, luminescence; percent of tunicamycin response, DMSO as zero;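 active means versus positive control, 20 µM dose yields 30% or more activation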
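Signal: luciferase luminescence; Assay system: CHO-XBP1 luciferase reporter cells; Amount: one thousand reporter cells per well; Dosing: 20 µM single concentration, DMSO 1%; Benchmarks: high control tunicamycin 10 µg/mL final, low control DMSO vehicle only; Schedule: 6 h compound exposure at 37 °C, 5% CO2; Evaluation: percent activation relative to tunicamycin reference.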
CHOP UPR activ = apoptotic UPR (CHOP) activation; CHO-CHOP luciferase reporter, luminescence; percent of tunicamycin response over DMSO baseline; hit rate 0.34% among 330,000; AID 449763; activation, % at 10 µM;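 active means at 10 µM dose, activation of 40% or more, normalized to positive control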
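System: CHO CHOP reporter cells. Amount: 500 cells per well. Buffer or medium: F12 medium, 10% FBS. Compound dosing: one dose, 10 µM in 0.5% DMSO. Incubation: 6 h compound exposure at 37 °C after overnight seeding. Technique: Steady-Glo luciferase luminescence. Benchmarks: tunicamycin and DMSO controls.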
CHOP inh = CHOP inhibition in unfolded protein response; inhibition, % at 10 µM; AID 2732; CHO-K1 CHOP-promoter luciferase, tunicamycin-induced, 15-18 h; hit rate 3.8% among 220,000;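 active means compounds that reduced the stress-induced luciferase reporter signal by more than about 70% of percent inhibition, limit read from the data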
Each line names hits and unclear results; the compound was inactive in the other large screens. This is one part of a sample in which hits are shown more often than they occur.

NC(=S)N1OC[C@@H]2COc3ccc4ccccc4c3[C@@H]21	CHOP inh 77
CC1(C)COC(c2cccn2Cc2ccc(F)cc2Cl)=N1	CHOP inh 85.4
COc1c(C(=O)Nc2ccc(CN3CCOCC3)cc2)cc2ccccc2c1Br	none (no result: CHOP inh)
CC(C)C(=O)N1CCN(c2ccccc2NC(=S)NC(=O)Cc2ccccc2)CC1	none (no result: CHOP inh)
CCc1nc(N2CCCC(C)C2)c2oc3ccccc3c2n1 (stereo not given)	CHOP inh 72
O=C(CCN1C(=O)/C(=C/c2ccc(Cl)cc2)SC1=S)Nc1ccc(C(=O)O)cc1	none (no result: CHOP inh)
COCCCNC(=O)c1ccc2c3c(onc13)-c1ccccc1C2=O	none
CCOC(=O)c1cccc(NC(=O)C2(S(=O)(=O)c3ccc(C)cc3)CC2)c1	none
CCCn1c(=O)n(N)c2ccccc21	none
O=C(N/N=C/c1ccccc1O)NC12CC3CC(CC(C3)C1)C2	none (no result: CHOP inh)
Cc1ccccc1C(=O)Oc1ccc(Sc2ccc(O)cc2)cc1	CHOP inh 96
CCOC(=O)c1c(NC(=O)CN(CC)CC)sc2c1CCN(C(=O)OCC)C2	CHOP inh 75
CCOc1ccccc1NC(=O)c1cc(C(=O)c2cc(Br)ccc2O)coc1=N	CHOP inh 72
O=C(NNC(=O)c1cccc2ccccc12)c1ccccc1O	none (no result: CHOP inh)
Cc1ccc(NC(=O)C(NC2CCCC2)c2ccccc2)cc1Cl (stereo not given)	none
Cc1ccc(OCC(=O)OCC(=O)N2c3ccccc3CC2C)cc1C (stereo not given)	none (no result: CHOP inh)
Cc1nnc(SCC(=O)Nc2nc3c(s2)CC(C)CC3)s1 (stereo not given)	CHOP inh 84
NC(=O)CC(NC(=O)Cc1ccc(Br)cc1)c1ccc(N2CCN(c3ccccn3)CC2)c([N+](=O)[O-])c1 (stereo not given)	none (no result: CHOP inh)
CC(C(=O)Nc1ccc(F)cc1Cl)N1CCN(S(=O)(=O)c2cccs2)CC1 (stereo not given)	none (no result: CHOP inh)
Cc1ccc(-c2[nH]nc(N)c2N=Nc2ccccc2C)cc1	none
Nc1nc(/C=C/c2ccc(F)cc2)nc(-c2ccccc2O)n1	CHOP inh 80
C/C(=N\NC(=O)COc1ccc(C)cc1C(C)C)c1ccc(-n2ccnc2)cc1	CHOP inh 93
O=C1CC(c2ccccc2F)c2cc3c(cc2N1)CCC3 (stereo not given)	none
CCOc1ccccc1-c1nc(-c2cc3ccc(C)cc3[nH]c2=O)no1	CHOP inh 72
CC(=O)c1ccc(N2CCN(c3ccc(C(F)(F)F)cn3)CC2)cc1	CHOP inh 83 (no result: Jurkat NFkB inh, 697 NFkB inh, XBP1 UPR activ, CHOP UPR activ)
CC1CCN(S(=O)(=O)c2cccc(C(=O)NCc3cccs3)c2)CC1	CHOP inh 73
Cc1ccc(N(CC(=O)Nc2cc(Cl)ccc2Oc2ccccc2)S(C)(=O)=O)cc1C	CHOP inh 89.0
CS(=O)(=O)c1ccc(C(=O)OCC(=O)NC(=O)C2COc3ccccc3O2)cc1[N+](=O)[O-] (stereo not given)	none (no result: CHOP inh)
COCCn1c(C2CCCCC2)nc2sc3ccccc3c(=O)c2c1=O	CHOP inh 92
CCc1cccc(CC)c1NC(=O)COC(=O)C1(C)CC1(Cl)Cl (stereo not given)	none
CCCc1nnc(NC(=O)CCN2C(=O)c3ccccc3C2=O)s1	none
CC1(OC(=O)C2CCCC2)C(=O)C=C2C=C(c3ccsc3)N(C(CO)CO)C=C2C1=O (stereo not given)	none
CC(C)(C)c1ccc(C(=O)OCC(=O)Nc2sc3c(c2C#N)CCC3)cc1	CHOP inh 90.2
COc1cc2cc(C(=O)N3CCOCC3)cc(-c3ccc(C)cc3)c2cc1OC	none (no result: CHOP inh)
O=Cc1cn(-c2ccccc2)nc1-c1cc2ccccc2oc1=O	CHOP inh 88
N#Cc1cc2c(cc1NC(=O)CCn1cnnn1)OCO2	none (no result: CHOP inh)
O=C(Nc1ccc2c(c1)C(=O)NC2=O)c1cccc(C(F)(F)F)c1	none (no result: CHOP inh)
O=C(Nc1nc(-c2ccccc2)cs1)C1CCCCN1S(=O)(=O)c1ccccc1 (stereo not given)	none
O=C(CCS(=O)(=O)c1cccc2nonc12)N1CC(=O)N(CCc2ccccc2)C(=O)C1	CHOP inh 73
CCc1ccc(C(C)NC(=O)/C(C#N)=C\c2cn[nH]c2-c2ccccc2)cc1 (stereo not given)	CHOP inh 78
Cc1ccc2nc(N3C(=O)C(O)=C(C(=O)c4ccco4)C3c3cccs3)sc2c1 (stereo not given)	CHOP inh 94
COc1ccc(C2/C=C\CN(C(=O)Nc3ccc(C(F)(F)F)cc3)CC(=O)N2Cc2ccc(F)cc2)cc1 (stereo not given)	CHOP inh 75
COCCOC(=O)c1c(C)oc2ccc(OC(=O)c3cccs3)cc12	none
COCCNC(=O)C(=O)NCC1OCCN1S(=O)(=O)c1ccc(F)cc1 (stereo not given)	none (no result: CHOP inh)
Fc1cccc(C2CC(c3cccc(Br)c3)Nc3nnnn32)c1 (stereo not given)	CHOP inh 83
Nc1[nH]n2c(=O)c3c(nc2c1N=Nc1ccccc1)CCCC3	none
COc1ccc(-c2nn3c(-c4ccc(F)cc4)nnc3s2)cc1	CHOP inh 82.5
CCN(CC)S(=O)(=O)c1cccc(C(=O)N/N=C/c2ccc(O)c(O)c2O)c1	none (no result: Jurkat NFkB inh, 697 NFkB inh, XBP1 UPR activ, CHOP UPR activ)
Cc1ccc(C)c(Cn2c(=O)n(CCC(=O)NCc3ccco3)c(=O)c3ccccc32)c1	CHOP inh 83.0
CN(C)CC(CCC(CN(C)C)C(=O)c1ccccc1)C(=O)c1ccccc1 (stereo not given)	CHOP inh 106 (no result: Jurkat NFkB inh, 697 NFkB inh, XBP1 UPR activ, CHOP UPR activ)
NC(=O)c1sc2nc3c(c(-c4cccs4)c2c1N)CCCC3	CHOP inh 76 (no result: Jurkat NFkB inh, 697 NFkB inh, XBP1 UPR activ, CHOP UPR activ)
CCOC(=O)c1cnc2c(OC)cccc2c1N1CCN(c2ccccc2OC)CC1	none
CCOC(=O)c1cnc2c(OC)cccc2c1N1CCN(c2ccc(OC)cc2)CC1	CHOP inh 83
CCOC(=O)c1ccc(NC(=O)CCc2nc(-c3ccccc3)no2)cc1	CHOP inh 79
Cc1ccc(-n2nc(C)c3c(C)c(CCC(=O)NCc4ccco4)c(C)nc32)cc1	CHOP inh 70
COc1ccc(C(=O)/C=C/C(=O)N(Cc2ccccc2)C(C(=O)NC2CCCCC2)c2ccncc2)c(O)c1 (stereo not given)	none
CCn1c(CCCOc2ccc(Cl)cc2Cl)nnc1SCC(=O)Nc1cc(F)ccc1C	CHOP inh 84
CC/C(C)=N/NS(=O)(=O)c1ccc(C)c([N+](=O)[O-])c1	none
CC(=O)N1CCN(c2ccc(NC(=O)c3ccccc3Cl)cc2)CC1	none (no result: CHOP inh)
CNC(=O)c1ccc(-c2cc3onc(-c4ccccc4)c3c(=O)n2C)cc1	none (no result: CHOP inh)
Cc1ccc(N=Nc2c(N)nn3c(N)c(C#N)c(C)nc23)cc1	CHOP inh 73
CCOc1ccc2nc(SC3CC(=O)N(c4ccc(OC)cc4OC)C3=O)sc2c1 (stereo not given)	none
CC1CCC(C(C)C)C(OC(=O)COC(=O)c2ccc(N)cc2)C1 (stereo not given)	CHOP inh 83.7
O=C(Nc1nc(-c2ccccc2)cs1)C1CCCCN1S(=O)(=O)c1ccc(Cl)cc1 (stereo not given)	CHOP inh 70.3
CN(C)c1nc(C=C(C#N)C#N)c(Cl)n1-c1ccc(F)cc1	CHOP inh 95.7 (no result: Jurkat NFkB inh, 697 NFkB inh, XBP1 UPR activ, CHOP UPR activ)
Cc1cccc(N2CCN(C(=O)NC(C)c3ccc(F)c(F)c3)CC2)c1C (stereo not given)	none (no result: CHOP inh)
